Screening data from PubChem.
Shown are actives, neighbours in structure and some others; about 4.6% of the full set was active somewhere.
FAS-TE inh = inhibitors of human fatty acid synthase thioesterase domain; P49327; recombinant FAS-TE, OMFH fluorogenic substrate, fluorescence endpoint; inhibition, % at 15 µM; 360,000 compounds, 0.67% hits;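 active means compounds whose normalised, plate-corrected inhibition of enzyme fluorescence in the single-dose primary screen is 50% or more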;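 further: 0% = DMSO with enzyme and 100% = substrate without enzyme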
Rtt109 Vps75 = blocks Candida albicans Rtt109/Vps75 acetyltransferase activity. purified Rtt109/Vps75, ThioGlo CoA-SH fluorescence, 4 h. inhibition, % at 34.9 µM. 330,000 compounds, 0.16% hits;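 active means inhibition of at least 50% in every replicate; inconclusive means best replicate reaches 50% inhibition but some replicates fall short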
Target sequence (Q5AAJ8 whole entry, looked up): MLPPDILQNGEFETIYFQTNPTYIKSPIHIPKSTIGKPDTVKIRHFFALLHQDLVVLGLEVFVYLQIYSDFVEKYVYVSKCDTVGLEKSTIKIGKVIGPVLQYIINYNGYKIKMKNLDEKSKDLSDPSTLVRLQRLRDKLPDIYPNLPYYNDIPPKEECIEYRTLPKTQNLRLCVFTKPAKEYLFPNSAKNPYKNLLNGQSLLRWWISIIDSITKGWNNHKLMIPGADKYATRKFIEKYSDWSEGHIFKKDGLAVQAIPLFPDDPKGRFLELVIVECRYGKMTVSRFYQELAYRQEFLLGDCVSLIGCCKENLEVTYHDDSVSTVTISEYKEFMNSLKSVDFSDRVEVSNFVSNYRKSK
ALR inh = blocks human ALR sulfhydryl oxidase activity; P55789; purified ALR, DTT oxidation, H2O2 HRP-luminol luminescence; inhibition, % (no concentration beside the values); 290,000 compounds, 3.8% hits; AID 485317;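 active means mean replicate inhibition above about 79%, with every replicate also reaching it, limit read from the data; inconclusive means only one of the two criteria met; inactive means mean below limit and not every replicate reaching it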
UCH37 inh = human UCH37 deubiquitinating enzyme inhibition. purified proteasome/UCH37, Ub-AMC cleavage fluorescence. inhibition, % (no concentration beside the values). 330,000 compounds, 0.33% hits. AID 588478;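 active means mean inhibition over replicate wells above about 20%, limit read from the data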;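 further: 0% = compound-free wells with enzyme and 100% = wells lacking proteasome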
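system = Proteasome-associated human UCH37 deubiquitinase | amount = 0.15 nM proteasome as dispensed | medium = pH 7.4 Tris-HCl (50 mM) with ovalbumin, ATP-MgCl2, DTT | incubation = 30 min preincubation with enzyme, 25 min cleavage at room temperature | detection = AMC fluorescence 355/460 nm | read-out basis = percent inhibition | controls = no-proteasome and no-compound wells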
PfM18AAP inh-1 = PfM18AAP enzyme inhibition | inhibition, % at 7.35 µM | AID 1822 | 290,000 compounds, 1.2% hits | recombinant PfM18AAP, H-Glu-NHMec fluorogenic cleavage;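 active means inhibition above the campaign mean inhibition over all tested compounds plus 3 SD, cut at about 28% in these data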;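 further: 0% = plate median of test compound wells and 100% = 2 mM ZnCl2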
HDAC3 inh = blocks human histone deacetylase 3; O15379; recombinant HDAC3, fluorogenic peptide/trypsin coupled, fluorescence; inhibition, % at 8.3 µM; 320,000 compounds, 0.15% hits; in the data active means inhibition above about 26%, passing the limit was not always enough; inconclusive means no clear call, values can overlap the other calls
Target sequence (O15379 whole entry, looked up): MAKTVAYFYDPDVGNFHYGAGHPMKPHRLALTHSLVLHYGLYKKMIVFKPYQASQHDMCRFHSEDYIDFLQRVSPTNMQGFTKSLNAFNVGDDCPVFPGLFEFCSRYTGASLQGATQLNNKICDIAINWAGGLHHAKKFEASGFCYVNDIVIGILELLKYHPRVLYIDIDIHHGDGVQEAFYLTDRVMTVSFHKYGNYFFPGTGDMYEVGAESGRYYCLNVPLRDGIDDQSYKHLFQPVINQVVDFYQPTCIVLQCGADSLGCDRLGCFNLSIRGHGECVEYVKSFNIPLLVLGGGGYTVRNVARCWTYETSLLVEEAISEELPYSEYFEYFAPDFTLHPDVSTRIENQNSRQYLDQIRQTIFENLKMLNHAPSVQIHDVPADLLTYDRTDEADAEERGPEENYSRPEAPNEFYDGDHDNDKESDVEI
PfM18AAP inh-2 = confirmation of Plasmodium falciparum M18 aspartyl aminopeptidase inhibitors; shares compounds with PfM18AAP inh-1; recombinant PfM18AAP, H-Glu-NHMec fluorogenic cleavage; inhibition, % at 7.35 µM; 2,400 compounds, 28% hits; AID 2170;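 active means mean inhibition over replicate wells above the hit cutoff set for the earlier primary screen, cut at about 29% in these data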;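 further: 0% = median of test compound wells and 100% = 2 mM ZnCl2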
CTSL1 counter = Cathepsin L (human) inhibition, confirmation; 2,400 tested, under 10 active; shares compounds with PfM18AAP inh-1; purified cathepsin L1, Z-Leu-Arg-MCA fluorescence; inhibition, % at 5.96 µM;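 active means average inhibition across replicates above the hit cutoff set in the earlier primary screen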;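 further: 0% = median of test compound wells and 100% = Z-Phe-Ala-diazomethylketone 1 µM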
Active calls of the source: *; ? = inconclusive; nt = no result given.

SMILES | FAS-TE inh | Rtt109 Vps75 | ALR inh | UCH37 inh | PfM18AAP inh-1 | HDAC3 inh | PfM18AAP inh-2 | CTSL1 counter
CCN(CC)C(=O)c1c(C)[nH]c(=S)c(C#N)c1-c1ccco1 | -7 | 7 | -9 | 3 | 56* | 11 | 21 | 1
COc1ccc(-c2ccc(CCC(=O)O)n2NC(=O)c2cccs2)cc1 | -12 | 4 | 56 | 0 | 6 | 1 | nt | nt
COc1cccc(-c2nc(CS(=O)(=O)CC(=O)NCCc3ccccc3)c(C)o2)c1 | 10 | 11 | 9 | -1 | 1 | -6 | nt | nt
CC1Sc2n(c3ccccc3[n+]2C)N=C1c1ccccc1 (stereo unspecified) | -4 | -14 | -3 | 7 | -9 | 0 | nt | nt
Cc1cc(C)cc(OCC(=O)Nc2nc(-c3cccnc3)cs2)c1 | 1 | 10 | 1 | 1 | 44* | -1 | -3 | -4
Cc1scc(C(=O)Nn2cnnc2)c1-c1ccccc1 | -6 | -31 | -20 | 4 | 64* | -6 | 60* | 0
O=C(COc1ccc(C=NNS(=O)(=O)c2ccccc2)cc1)Nc1ccccc1 | nt | nt | nt | 3 | nt | nt | nt | nt
CCOc1ccc(/C(O)=C2/C(=O)C(=O)N(CCN(CC)CC)C2c2cccs2)cc1 (stereo unspecified) | -7 | 0 | -5 | 1 | -7 | 3 | nt | nt
O=C(O)c1ccc(/C=C2\CCCc3c2nc2ccccc2c3C(=O)O)cc1 | -5 | -2 | -12 | -38 | 1 | 7 | nt | nt
O=C1c2ccccc2C(=O)N1/N=C/c1ccc(O)c(O)c1O | -3 | 36 | nt | nt | 66* | nt | 40* | 2
CCOC(=O)c1sc(N=NC2=C(O)CCCC2=O)c(C(=O)OCC)c1C | 5 | 4 | -10 | 2 | 35* | 3 | -41 | 2
O=C(NC1CCCCC1)C(c1ccc(O)c(O)c1)N(C(=O)Cn1nnc2ccccc21)c1cccc(O)c1 (stereo unspecified) | -5 | 2 | 28 | 3 | 86* | 2 | 83* | -2
CCc1nnc(N/N=C/c2c(Cl)cccc2Cl)n1N | -4 | 8 | -110 | nt | 56* | -7 | -40 | 2
O=[N+]([O-])c1ccc(NNC(=S)Nc2ccccc2)cc1 | 15 | 9 | -25 | 6 | 39* | 2 | 32* | -9
Cc1ccc(C(=O)ON=C2CCSc3ccc(C)cc32)cc1 | nt | nt | nt | -4 | nt | nt | nt | nt
N#CCC(=O)N/N=C/c1ccc(Sc2nc3ccccc3s2)o1 | -4 | -2 | 13 | nt | 41* | -9 | -51 | -7
CCOC(=O)c1c(C)oc2c(CC(=O)c3ccccc3)c(Cl)c(O)c(O)c12 | -1 | 58* | 9 | -1 | 45* | -8 | 24 | 3
Nc1ccccc1N=Nc1ccccc1N | 0 | 4 | 87* | 0 | 41* | 3 | 6 | 2
COc1cccc(/C=N/Nc2nnc(C)n2N)c1O | -7 | -6 | 54 | nt | 39* | 4 | -8 | 0
Cc1nn(-c2ccc(F)cc2)c(Cl)c1C=NNC(=O)c1cccc(S(=O)(=O)N2CCCC2)c1 | nt | nt | nt | 5 | nt | nt | nt | nt
O=C(Nc1ccc2c(c1)OCCO2)NC1(C(F)(F)F)Oc2ccccc2O1 | 10 | -6 | -1 | 3 | 59* | 7 | 16 | 5
CC(=O)c1ccc(N2CCN(S(=O)(=O)c3ccc4c(c3)CC(C)N4C(=O)C3CC3)CC2)cc1 (stereo unspecified) | 25 | 1 | -2 | -2 | -7 | -1 | nt | nt
Oc1ccccc1N1CCN(c2ncccn2)CC1 | -10 | -1 | 99* | 2 | 42* | -8 | -19 | 3
CC(/C=C/c1ccccc1)=NO | nt | nt | nt | 1 | nt | nt | nt | nt
C=CCn1c(SCC(=O)Nc2ccccc2OC)nc(O)c(CC)c1=O | -9 | 11 | nt | 4 | 4 | -6 | nt | nt
SMILES | FAS-TE inh | Rtt109 Vps75 | ALR inh | UCH37 inh | PfM18AAP inh-1 | HDAC3 inh | PfM18AAP inh-2 | CTSL1 counter
CN(C)CCN(Cc1cc2cc3c(cc2[nH]c1=O)OCO3)C(=S)NCC1CCCO1 (stereo unspecified) | -2 | -7 | -2 | -166 | -1 | -18 | nt | nt
CN1C(=O)C(=O)/C(=C(/O)c2ccc(Br)cc2)C1c1ccc(Cl)cc1 (stereo unspecified) | 2 | -4 | 23 | 8 | 1 | 7 | nt | nt
CC(=O)N1CCC(=NNc2ncc(C(F)(F)F)cc2Cl)CC1 | -9 | 8 | 4 | 0 | 33* | -11 | -3 | 5
O=C(NN=Cc1ccccc1O)c1cccc(C(F)(F)F)c1 | nt | nt | nt | -3 | nt | nt | nt | nt
Cc1sc(NC(=O)Nc2ccccc2)c(C(N)=O)c1C | 2 | 0 | 38 | -1 | 37* | 4 | 5 | 0
CCCn1c(N/N=C(C)\C=C\c2ccccc2)nc2c1c(=O)[nH]c(=O)n2C | nt | nt | 0 | nt | 44* | -2 | -20 | 3
Cc1ccc(Nc2c(-c3ccc(N4CCOCC4)cc3)nc3ncccn23)cc1 | -2 | 8 | 21 | -16 | 0 | 0 | nt | nt
Cc1cc(C)n(CC(=O)NN=Cc2ccc(C)o2)n1 | nt | nt | nt | 4 | nt | nt | nt | nt
Cc1c(NC(=S)NN=Cc2ccccc2O)c(=O)n(-c2ccccc2)n1C | nt | nt | nt | -59 | nt | nt | nt | nt
COc1cc2cc(C(=O)NN=Cc3ccccc3Cl)[nH]c2cc1OC | nt | nt | nt | -67 | nt | nt | nt | nt
N#CCC(=O)NN=C1CCCCCCCCCCC1 | 2 | -3 | 10 | 2 | 54* | 3 | -22 | 2
CCc1ccc(N2CC(C(=O)NN=Cc3cc([N+](=O)[O-])ccc3O)CC2=O)cc1 (stereo unspecified) | nt | nt | nt | 1 | nt | nt | nt | nt
COc1ccc(NC(=S)c2ccc3ccccc3n2)cc1 | 17 | 1 | -15 | nt | 47* | 10 | 4 | -5
Clc1ccc(C2Nc3cccc4cccc(c34)N2)cc1Cl | 33 | -3 | -28 | 5 | 36* | 0 | -24 | -5
C=C1C(=O)O[C@@H]2[C@H]1[C@@H](OC(=O)/C(C)=C/C)CC(C)=CC(=O)C=C(C)[C@@H]2O | nt | nt | nt | -1 | nt | nt | nt | nt
COc1ccc(/C=N\NC(=O)c2cc(O)c(O)c(O)c2)cc1CN1CCN(c2ccc(F)cc2)CC1 | -12 | 3 | 39 | nt | 38* | 6 | -13 | -1
CCOC(=O)N1CCN(c2ccc(Cl)cc2)CC1 | -9 | 1 | 41 | 4 | 5 | 3 | nt | nt
CC(=NNC(=O)CSCc1cccc(Br)c1)c1ccc([N+](=O)[O-])cc1 | nt | nt | nt | 4 | nt | nt | nt | nt
COc1cc(OC)cc(C(=O)NCC(=O)N2CCN(c3ccc(O)cc3)CC2)c1 | 0 | 10 | 73 | 2 | 36* | -2 | -25 | -3
O=C(NN=Cc1cccnc1)c1ccccc1[N+](=O)[O-] | nt | nt | nt | -1 | nt | nt | nt | nt
Cc1ccc2nc(-c3ccc(O)cc3)c(Nc3ccc4c(c3)OCCO4)n2c1 | 0 | -5 | 12 | -153 | 10 | -100 | nt | nt
CCn1c(CNC(=O)c2cccs2)nnc1SCC(=O)Nc1cc(Cl)ccc1C | -7 | 7 | -6 | -1 | 2 | -1 | nt | nt
CCc1c(C)sc(NC(=O)/C=C/C(=O)O)c1C(N)=O | -11 | -10 | 26 | nt | 34* | -1 | -42 | -1
COc1cc2c(c(OC)c1OC)-c1ccc(N(C)CC(OC)OC)c(=O)cc1[C@@H](NC(C)=O)CC2 | -6 | -1 | -19 | 12 | 45* | 6 | -32 | -5
Cc1ccnn1CC(=O)NN=Cc1cn[nH]c1-c1ccc(F)cc1 | nt | nt | nt | 6 | nt | nt | nt | nt
C=CCn1c(-c2ccc(OC)c(OC)c2)n[nH]c1=S | -5 | -4 | 7 | 2 | 36* | 5 | -27 | -2
O=CN1N=C(c2ccccc2)CC1c1ccc(Cl)cc1 (stereo unspecified) | 4 | -6 | 8 | nt | 1 | 1 | nt | nt
CC(=NNC(=O)COc1ccc(C)cc1C(C)C)c1ccc(-n2ccnc2)cc1 | nt | nt | nt | 2 | nt | nt | nt | nt
O=C(CSc1nc(-c2ccccc2)ns1)NCC1CCCO1 (stereo unspecified) | 0 | 5 | 9 | 2 | 35* | 3 | -21 | 2
